From ChEMBL document CHEMBL3108756, “Evaluation of aminohydantoins as a novel class of antimalarial agents” (ACS Med Chem Lett, 2014)
Active and inactive are the calls of the source. No cut-off for these calls is given here.

How the values were obtained:
Plasmodium falciparum [1] = test: Antimalarial activity against chloroquine-sensitive Plasmodium falciparum 3D7 infected in […] after 72 hrs by SYBR Green I-based fluorescence method; assay type: functional, organism-based; conditions: for IC50: 3D7, 72 h
Cytochrome P450 2C9 = Cytochrome P450 2C9 (Homo sapiens, UniProt P11712); test: Inhibition of human recombinant CYP2C9 after 30 mins; assay type: ADME; conditions: recombinant enzyme, 0.5 h
Cytochrome P450 2C9, sequence (P11712 whole entry): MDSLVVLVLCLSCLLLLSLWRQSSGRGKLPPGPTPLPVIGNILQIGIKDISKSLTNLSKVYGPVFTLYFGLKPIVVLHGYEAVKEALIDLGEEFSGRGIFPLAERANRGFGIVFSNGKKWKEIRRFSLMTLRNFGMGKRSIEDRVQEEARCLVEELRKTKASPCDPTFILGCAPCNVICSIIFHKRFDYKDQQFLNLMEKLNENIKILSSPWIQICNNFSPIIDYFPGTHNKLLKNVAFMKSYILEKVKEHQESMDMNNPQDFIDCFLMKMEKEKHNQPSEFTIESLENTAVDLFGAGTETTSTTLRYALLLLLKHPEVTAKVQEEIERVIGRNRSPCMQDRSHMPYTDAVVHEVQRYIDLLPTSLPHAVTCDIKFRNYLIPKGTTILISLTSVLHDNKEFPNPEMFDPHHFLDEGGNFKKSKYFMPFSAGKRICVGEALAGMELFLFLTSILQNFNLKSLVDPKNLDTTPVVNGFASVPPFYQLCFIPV

Cytochrome P450 2C19 = Cytochrome P450 2C19 (Homo sapiens, UniProt P33261); test: Inhibition of human recombinant CYP2C19 after 30 mins; assay type: ADME; conditions: recombinant enzyme, 0.5 h
Cytochrome P450 2C19, sequence (P33261 whole entry): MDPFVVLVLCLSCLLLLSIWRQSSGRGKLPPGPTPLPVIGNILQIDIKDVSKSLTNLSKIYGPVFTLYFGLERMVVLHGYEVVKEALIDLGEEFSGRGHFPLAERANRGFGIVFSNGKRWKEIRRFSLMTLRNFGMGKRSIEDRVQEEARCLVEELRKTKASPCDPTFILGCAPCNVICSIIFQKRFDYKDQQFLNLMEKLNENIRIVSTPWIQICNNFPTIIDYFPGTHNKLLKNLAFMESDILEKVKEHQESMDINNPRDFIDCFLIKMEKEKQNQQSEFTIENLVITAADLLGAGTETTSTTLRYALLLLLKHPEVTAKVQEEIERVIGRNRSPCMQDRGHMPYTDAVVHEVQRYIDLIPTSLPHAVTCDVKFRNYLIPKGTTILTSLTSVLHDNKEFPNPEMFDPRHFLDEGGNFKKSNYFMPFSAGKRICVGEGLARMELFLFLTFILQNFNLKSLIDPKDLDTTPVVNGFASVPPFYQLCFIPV

[2] = Plasma concentration in Plasmodium chabaudi ASS infected NIH mouse at 100 mg/kg, po qd measured 24 hrs after post last dose on day 3; assay type: ADME, organism-based; set-up: dose 100 mg/kg, route oral
In short: (§1)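 P. chabaudi-infected mice were dosed orally once daily for four days, starting four hours post-infection. Plasma compound levels were measured at 1, 6 and 24 h after the last dose on Day 3.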

Plasmodium chabaudi [3] = test: Antimalarial activity against Plasmodium chabaudi ASS infected in NIH mouse assessed as inhibition of parasitemia at 100 mg/kg, po qd for 4 days; assay type: functional; conditions: 96 h
In short: (§2)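 Mice infected with P. chabaudi were given oral doses once daily for four days, starting four hours after infection. Parasitemia was read on Day 4 postinoculation and expressed as percent inhibition of parasitemia.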

HepG2 = test: Cytotoxicity against human HepG2 cells after 72 hrs; assay type: cell-based; conditions: hepg2, 72 h
Plasmodium falciparum [4] = test: Antimalarial activity against chloroquine and pyrimethamine-resistant Plasmodium falciparum Dd2 infected in […] after 48 hrs by SYBR Green I-based fluorescence method; assay type: functional
Plasmodium falciparum [5] = test: Antimalarial activity against chloroquine-sensitive Plasmodium falciparum 3D7 infected in […] after 48 hrs by SYBR Green I-based fluorescence method; assay type: functional, organism-based
Cytochrome P450 1A2 = target: T1, Cytochrome P450 1A2 (Homo sapiens, UniProt P05177); test: Inhibition of human recombinant CYP1A2 after 30 mins; assay type: ADME; conditions: recombinant enzyme, 0.5 h
T1 sequence (P05177 whole entry): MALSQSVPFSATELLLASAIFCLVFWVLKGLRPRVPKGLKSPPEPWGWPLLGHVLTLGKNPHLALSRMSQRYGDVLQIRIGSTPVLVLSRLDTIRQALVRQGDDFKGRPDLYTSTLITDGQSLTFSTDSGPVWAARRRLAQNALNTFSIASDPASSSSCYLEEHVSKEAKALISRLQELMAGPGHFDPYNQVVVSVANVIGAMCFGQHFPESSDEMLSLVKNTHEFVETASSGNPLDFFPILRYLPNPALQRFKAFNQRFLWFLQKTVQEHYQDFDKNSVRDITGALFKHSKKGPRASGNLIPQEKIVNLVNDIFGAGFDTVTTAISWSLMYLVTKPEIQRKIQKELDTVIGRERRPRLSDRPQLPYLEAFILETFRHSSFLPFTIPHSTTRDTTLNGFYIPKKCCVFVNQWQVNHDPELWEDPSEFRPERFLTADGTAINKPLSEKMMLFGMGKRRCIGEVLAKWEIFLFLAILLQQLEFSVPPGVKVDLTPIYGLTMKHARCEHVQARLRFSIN

Cytochrome P450 3A4 = Cytochrome P450 3A4 (Homo sapiens, UniProt P08684); test: Inhibition of human recombinant CYP3A4 after 30 mins; assay type: ADME; conditions: recombinant enzyme, 0.5 h
Cytochrome P450 3A4, sequence (P08684 whole entry): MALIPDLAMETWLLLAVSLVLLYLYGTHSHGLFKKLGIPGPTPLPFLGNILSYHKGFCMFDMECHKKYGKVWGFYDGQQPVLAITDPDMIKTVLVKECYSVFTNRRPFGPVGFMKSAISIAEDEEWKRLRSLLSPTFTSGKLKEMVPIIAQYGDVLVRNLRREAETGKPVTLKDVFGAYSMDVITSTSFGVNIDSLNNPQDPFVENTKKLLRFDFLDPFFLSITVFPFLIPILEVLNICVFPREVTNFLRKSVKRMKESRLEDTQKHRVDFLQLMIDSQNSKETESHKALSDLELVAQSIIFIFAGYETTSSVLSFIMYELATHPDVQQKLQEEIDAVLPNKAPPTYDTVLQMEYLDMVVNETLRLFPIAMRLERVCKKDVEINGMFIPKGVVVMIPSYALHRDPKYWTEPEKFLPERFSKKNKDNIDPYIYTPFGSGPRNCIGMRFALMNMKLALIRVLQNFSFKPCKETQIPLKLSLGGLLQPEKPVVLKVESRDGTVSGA

[6] = Plasma concentration in Plasmodium chabaudi ASS infected NIH mouse at 100 mg/kg, po qd measured 1 hr after post last dose on day 3; assay type: ADME, organism-based; set-up: dose 100 mg/kg, route oral; in short: as §1
Cytochrome P450 2D6 = Cytochrome P450 2D6 (Homo sapiens, UniProt P10635); test: Inhibition of human recombinant CYP2D6 after 30 mins; assay type: ADME; conditions: recombinant enzyme, 0.5 h
Cytochrome P450 2D6, sequence (P10635 whole entry): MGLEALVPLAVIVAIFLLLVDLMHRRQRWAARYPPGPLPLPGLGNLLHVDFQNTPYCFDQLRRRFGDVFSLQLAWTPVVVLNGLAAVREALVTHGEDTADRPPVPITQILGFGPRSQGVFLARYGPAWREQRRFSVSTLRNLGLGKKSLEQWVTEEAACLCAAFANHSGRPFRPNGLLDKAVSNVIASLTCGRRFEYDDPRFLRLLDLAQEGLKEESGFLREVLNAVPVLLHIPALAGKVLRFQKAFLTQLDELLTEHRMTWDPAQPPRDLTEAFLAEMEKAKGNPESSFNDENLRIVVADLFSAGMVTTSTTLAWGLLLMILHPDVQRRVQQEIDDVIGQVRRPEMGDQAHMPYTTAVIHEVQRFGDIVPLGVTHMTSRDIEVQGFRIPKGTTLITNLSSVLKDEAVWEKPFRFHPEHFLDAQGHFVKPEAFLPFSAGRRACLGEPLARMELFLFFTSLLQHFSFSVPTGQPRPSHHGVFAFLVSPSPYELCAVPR

[7] = Plasma concentration in Plasmodium chabaudi ASS infected NIH mouse at 100 mg/kg, po qd measured 6 hrs after post last dose on day 3; assay type: ADME, organism-based; set-up: dose 100 mg/kg, route oral; in short: as §1
[8] = test system: Plasmepsin IV (Plasmodium falciparum); test: Inhibition of Plasmodium falciparum plasmepsin-4 after 60 mins by fluorescence assay
[9] = target: Plasmepsin II (Plasmodium falciparum) (UniProt P46925); test: Inhibition of Plasmodium falciparum plasmepsin-2 after 60 mins by fluorescence assay
Plasmepsin II (Plasmodium falciparum), sequence (P46925 125-453 limits assumed): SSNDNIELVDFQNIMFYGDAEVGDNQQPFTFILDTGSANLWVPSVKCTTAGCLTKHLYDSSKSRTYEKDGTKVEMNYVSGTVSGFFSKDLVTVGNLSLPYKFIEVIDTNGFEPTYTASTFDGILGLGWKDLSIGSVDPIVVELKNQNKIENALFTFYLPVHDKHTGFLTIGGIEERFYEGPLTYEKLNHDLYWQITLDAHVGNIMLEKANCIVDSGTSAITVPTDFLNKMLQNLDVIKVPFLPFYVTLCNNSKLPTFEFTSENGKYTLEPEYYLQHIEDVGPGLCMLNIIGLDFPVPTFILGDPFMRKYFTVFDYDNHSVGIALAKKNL

Plasmepsin V = Plasmepsin V (Plasmodium falciparum (isolate 3D7), UniProt Q8I6Z5); test: Inhibition of Plasmodium falciparum […] plasmepsin-5 using DABCYL-GNKRTLAQKQG-EDANS as substrate measured every 15 mins of 75 mins by fluorescence assay
Plasmepsin V, sequence (Q8I6Z5 whole entry): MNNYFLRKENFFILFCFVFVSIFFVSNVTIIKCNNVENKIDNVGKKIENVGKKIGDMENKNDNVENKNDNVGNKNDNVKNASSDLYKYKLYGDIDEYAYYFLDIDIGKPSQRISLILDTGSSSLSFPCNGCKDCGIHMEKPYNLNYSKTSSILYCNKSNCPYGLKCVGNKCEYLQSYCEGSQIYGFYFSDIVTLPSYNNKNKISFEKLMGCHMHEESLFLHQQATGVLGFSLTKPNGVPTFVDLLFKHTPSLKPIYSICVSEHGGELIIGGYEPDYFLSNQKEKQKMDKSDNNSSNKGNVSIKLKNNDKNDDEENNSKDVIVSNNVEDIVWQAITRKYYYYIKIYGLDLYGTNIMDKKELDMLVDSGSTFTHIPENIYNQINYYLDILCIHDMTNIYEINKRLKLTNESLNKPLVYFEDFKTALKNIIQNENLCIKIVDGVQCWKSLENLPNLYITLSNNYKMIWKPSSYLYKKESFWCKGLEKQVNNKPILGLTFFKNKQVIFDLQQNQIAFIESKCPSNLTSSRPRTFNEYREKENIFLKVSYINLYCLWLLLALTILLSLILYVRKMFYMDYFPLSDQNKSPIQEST

[10] = Plasma concentration in Plasmodium chabaudi ASS infected NIH mouse at 110 mg/kg, po qd measured 24 hrs after post last dose on day 3; assay type: ADME, organism-based; set-up: dose 110 mg/kg, route oral; in short: as §1
Plasmodium chabaudi [11] = test: Antimalarial activity against Plasmodium chabaudi ASS infected in NIH mouse assessed as inhibition of parasitemia at 110 mg/kg, po qd for 4 days; assay type: functional; conditions: 96 h; in short: as §2
[12] = Plasma concentration in Plasmodium chabaudi ASS infected NIH mouse at 110 mg/kg, po qd measured 30 mins after post last dose on day 3; assay type: ADME, organism-based; set-up: dose 110 mg/kg, route oral

With `COc1ccc(C2(c3ccc(OC)cc3)NC(=N)N(C3CCC(O)CC3)C2=O)cc1` (stereo not drawn) the IC50 (Plasmodium falciparum [1]) was 14800 nM.

For `COc1ccc(C2(c3ccc(OC)cc3)NC(=N)N(CC3CCCCC3)C2=O)cc1`, the “inhibition (INH)” value (Cytochrome P450 2C9) was “Not Active”, the “inhibition (INH)” value (Cytochrome P450 2C19) was “Not Active” and the concentration at 24 h [2] was 7 ng/mL. For the same compound, the inhibition in vivo at 100 mg/kg (Plasmodium chabaudi [3]) was 73%, the Activity (HepG2) was “Toxic” and the inhibition (Plasmodium falciparum [4]) was “Active”. The inhibition (Plasmodium falciparum [5]) was “Active”, the “inhibition (INH)” value (Cytochrome P450 1A2) was “Not Active” and the “inhibition (INH)” value (Cytochrome P450 3A4) was “Active”. For the same compound, the concentration at 1 h [6] was 2520 ng/mL, the IC50 (Plasmodium falciparum [1]) was 383 nM and the “inhibition (INH)” value (Cytochrome P450 2D6) was “Not Active”. For the same compound, the concentration at 6 h [7] was 2190 ng/mL.

Work on `CCN1C(=N)NC(c2ccc(OC)cc2)(c2ccc(OC)cc2)C1=O` yielded an IC50 (Plasmodium falciparum [1]) of 3950 nM.

With `CC(C)(C)N1C(=N)NC(c2ccccc2)(c2ccccc2)C1=O` the IC50 (Plasmodium falciparum [1]) was greater than 100000 nM.

Work on `COc1cccc(C2(c3ccccc3)NC(=N)N(C3CCCCC3)C2=O)c1` (racemic) yielded an IC50 (Plasmodium falciparum [1]) of 917 nM.

In the case of `COc1ccc(C2(c3ccc(OC)cc3)NC(=O)N(C3CCCCC3)C2=O)cc1`, the inhibition [8] is reported as “inactive”, the inhibition [9] is reported as “inactive” and the inhibition (Plasmodium falciparum [1]) is reported as “inactive”.

Compound `Cc1cccc(C)c1OCC(=O)N[C@@H](Cc1ccccc1)[C@@H](O)C[C@H](Cc1ccccc1)NC(=O)[C@H](C(C)C)N1CCCNC1=O` [LOPINAVIR] has an IC50 (Plasmepsin V) greater than 20000 nM.

Work on `COc1ccc(C2(c3cccc(-c4ccccc4)c3)NC(=N)N(C3CCCCC3)C2=O)cc1` (racemic) yielded an IC50 (Plasmodium falciparum [1]) of 1490 nM.

In the case of `CCCN1C(=N)NC(c2ccc(OC)cc2)(c2ccc(OC)cc2)C1=O`, the IC50 (Plasmodium falciparum [1]) is reported as 1140 nM.

Work on `N=C1NC(c2ccc(Cl)cc2)(c2ccc(Cl)cc2)C(=O)N1C1CCCCC1` yielded an IC50 (Plasmodium falciparum [1]) of 1070 nM.

With `N=C1NC(c2ccccc2)(c2ccccc2)C(=O)N1Cc1ccccc1` the IC50 (Plasmodium falciparum [1]) was 8290 nM.

For `Cc1cccc(C2(c3cccc(C)c3)NC(=N)N(C3CCCCC3)C2=O)c1`, the IC50 (Plasmodium falciparum [1]) was 533 nM.

`COc1ccc(C2(c3ccc(OC)cc3)NC(=N)N(Cc3ccccc3)C2=O)cc1` showed an IC50 (Plasmodium falciparum [1]) of 855 nM.

`N=C1NC(c2ccccc2)(c2cccc(OCc3ccccc3)c2)C(=O)N1C1CCCCC1` (racemic) showed an IC50 (Plasmodium falciparum [1]) of 641 nM.

In the case of `COc1ccc(C2(c3ccc(OC)cc3)NC(=N)N(C(C)C)C2=O)cc1`, the IC50 (Plasmodium falciparum [1]) is reported as 1660 nM.

`Cc1ccc(C2(c3ccc(C)cc3)NC(=N)N(C3CCCCC3)C2=O)cc1` gave an IC50 (Plasmodium falciparum [1]) of 1260 nM.

Work on `COc1ccc(C2(c3ccc(OC)cc3)NC(=N)N(C3CC3)C2=O)cc1` yielded an IC50 (Plasmodium falciparum [1]) of 4110 nM.

Compound `COc1ccc(C2(c3ccc(OC)cc3)NC(=N)N(C3CCCC3)C2=O)cc1` has an IC50 (Plasmodium falciparum [1]) of 611 nM.

For `COc1ccc(C2(c3ccc(OC)cc3)NC(=N)N(C3CCOCC3)C2=O)cc1`, the “inhibition (INH)” value (Cytochrome P450 2C9) was “Not Active”, the “inhibition (INH)” value (Cytochrome P450 2C19) was “Not Active” and the concentration at 24 h [10] was 29 ng/mL. For the same compound, the Activity (HepG2) was “Toxic”, the inhibition (Plasmodium falciparum [4]) was “Active” and the inhibition (Plasmodium falciparum [5]) was “Active”. For the same compound, the “inhibition (INH)” value (Cytochrome P450 1A2) was “Not Active”, the “inhibition (INH)” value (Cytochrome P450 3A4) was “Active” and the inhibition in vivo at 110 mg/kg (Plasmodium chabaudi [11]) was 63%. For the same compound, the IC50 (Plasmodium falciparum [1]) was 459 nM, the “inhibition (INH)” value (Cytochrome P450 2D6) was “Not Active” and the concentration at 0.5 h [12] was 4140 ng/mL.

For `COc1ccc(C2(c3ccc(OC)cc3)NC(=N)N(c3ccccc3)C2=O)cc1`, the IC50 (Plasmodium falciparum [1]) was 100000 nM.

`COc1ccc(C2(c3ccc(OC)cc3)NC(=N)N(CCCc3ccccc3)C2=O)cc1` gave an IC50 (Plasmodium falciparum [1]) of 512 nM.

Work on `N=C1NC(c2cccc(Cl)c2)(c2cccc(Cl)c2)C(=O)N1C1CCCCC1` yielded an IC50 (Plasmodium falciparum [1]) of 1060 nM.

In the case of `COc1ccc(C2(c3ccc(OC)cc3)NC(=N)N(C)C2=O)cc1`, the IC50 (Plasmodium falciparum [1]) is reported as 7920 nM.
